Measured values taken from ChEMBL document CHEMBL5120929, “Inhibitor Screen Identifies Covalent Inhibitors of the Protein Histidine Phosphatase PHPT1” (ACS Med Chem Lett, 2022).
Active and inactive are the calls of the source. The calls are words filed in the database; no cut-off is given here.

Legend:
[1] = target: T1, 14 kDa phosphohistidine phosphatase (Homo sapiens) (UniProt Q9NRX4); assay: Time dependent inhibition of PHPT1 (unknown origin) at 10 uM using DiFMUP as fluorogenic substrate preincubated for 15 to 120 mins followed by substrate addition and measured for 30 mins by fluorogenic assay; settings: time 45-150 min, TDE = time-dependent effect
T1 sequence (whole entry): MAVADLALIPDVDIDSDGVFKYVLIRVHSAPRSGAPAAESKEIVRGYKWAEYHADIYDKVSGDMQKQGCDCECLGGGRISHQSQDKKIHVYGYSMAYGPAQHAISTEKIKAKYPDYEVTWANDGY

[2] = target: T2, Mediator of RNA polymerase II transcription subunit 25 (Homo sapiens, UniProt Q71SY5); assay: Inhibition of Med25 transcriptional activation in human MCF-7 cells by fluorescence polarization assay; type: cell-based; settings: mcf7
T2 sequence (Q71SY5 whole entry): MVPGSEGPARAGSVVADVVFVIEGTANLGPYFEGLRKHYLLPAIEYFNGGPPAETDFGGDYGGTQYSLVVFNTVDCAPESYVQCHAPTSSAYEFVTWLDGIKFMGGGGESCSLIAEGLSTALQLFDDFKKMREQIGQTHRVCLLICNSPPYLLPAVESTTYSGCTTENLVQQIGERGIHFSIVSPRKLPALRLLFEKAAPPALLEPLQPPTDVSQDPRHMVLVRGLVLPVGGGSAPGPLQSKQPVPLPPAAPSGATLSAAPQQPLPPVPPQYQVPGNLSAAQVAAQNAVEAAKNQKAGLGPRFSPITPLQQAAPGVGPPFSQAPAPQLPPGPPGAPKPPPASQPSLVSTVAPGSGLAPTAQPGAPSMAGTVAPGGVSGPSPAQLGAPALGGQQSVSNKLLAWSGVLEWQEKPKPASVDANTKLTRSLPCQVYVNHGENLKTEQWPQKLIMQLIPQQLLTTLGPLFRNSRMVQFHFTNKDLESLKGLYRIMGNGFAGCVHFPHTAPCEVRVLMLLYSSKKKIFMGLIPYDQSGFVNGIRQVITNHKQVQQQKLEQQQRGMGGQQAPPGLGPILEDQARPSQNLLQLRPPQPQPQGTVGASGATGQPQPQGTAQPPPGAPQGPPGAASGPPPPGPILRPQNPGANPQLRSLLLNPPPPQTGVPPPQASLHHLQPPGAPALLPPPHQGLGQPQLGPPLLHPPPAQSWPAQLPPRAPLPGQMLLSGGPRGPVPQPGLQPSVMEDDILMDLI

[3] = target: T3, 14 kDa phosphohistidine phosphatase (Homo sapiens, UniProt Q9NRX4); assay: Inhibition of PHPT1 (unknown origin) assessed as inhibition constant measured up to 100 uM incubated up to 30 mins using DiFMUP as fluorogenic substrate by fluorogenic assay
T3 sequence (Q9NRX4 whole entry): T1 sequence (whole entry)
How it was run: (§1)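 Kinetics of time-dependent PHPT1 inactivation in the fluorogenic activity assay. Observed inactivation rate constants (kobs) were plotted against inhibitor concentration to obtain kinact and KI.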

[4] = target: T3, 14 kDa phosphohistidine phosphatase; assay: Inhibition of PHPT1 (unknown origin) using DiFMUP as fluorogenic substrate incubated for 30 mins followed by substrate addition and measured every 60 seconds for 30 mins by fluorogenic assay
[5] = target: T1, 14 kDa phosphohistidine phosphatase (Homo sapiens); assay: Inhibition of PHPT1 (unknown origin) assessed as inactivation constant measured up to 100 uM incubated up to 30 mins using DiFMUP as fluorogenic substrate by fluorogenic assay; how it was run: as §1
[6] = target: T1, 14 kDa phosphohistidine phosphatase (Homo sapiens); assay: Competitive inhibition of PHPT1 (unknown origin) assessed as change in Km and Vmax at below 150 uM using DifMUP as substrate by Michaelis-Menten based analysis
[7] = target: T1, 14 kDa phosphohistidine phosphatase (Homo sapiens); assay: Mixed inhibition of PHPT1 (unknown origin) assessed as change in Km and Vmax at above 150 uM using DifMUP as substrate by Michaelis-Menten based analysis
[8] = target: T1, 14 kDa phosphohistidine phosphatase (Homo sapiens); assay: Reversible inhibition of PHPT1 (unknown origin) at 1 mM using DiFMUP as fluorogenic substrate preincubated for 30 mins followed by substrate addition by dialysis method
How it was run: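 Reversibility was tested by measuring PHPT1 inhibition in the fluorogenic activity assay before and after dialysis.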

[9] = target: T1, 14 kDa phosphohistidine phosphatase (Homo sapiens); assay: Time dependent inhibition of PHPT1 (unknown origin) at 20 uM using DiFMUP as fluorogenic substrate preincubated for 15 to 120 mins followed by substrate addition and measured for 30 mins by fluorogenic assay; settings: time 45-150 min, TDE = time-dependent effect

Structure (SMILES)	inhibition [1]	IC50 [2] [µM]	Ki [3] [µM]	IC50 [4] [µM]	Kinact [5] [min⁻¹]	inhibition [6]	inhibition [7]	inhibition [8]	inhibition [9]
Cc1cc(O)c(C=O)c2c1C(=O)Oc1c(C)c(O)c3c(c1O2)C(O)OC3=O (centres undefined) [NORSTICTIC ACID]	Tde	2.3	90	7.9	1.7	–	–	–	–
O=[N+]([O-])c1cc([As](=O)(O)O)ccc1O [ROXARSONE]	–	–	–	80	–	Active	Active	–	–
CC(=O)Nc1cc([As](=O)(O)O)ccc1O [ACETARSONE]	–	–	–	100	–	Active	Active	Active	–
COc1cc(C)c2c(c1C=O)Oc1c(c(C)c(O)c3c1C(O)OC3=O)OC2=O (centres undefined) [STICTIC ACID]	–	–	–	22	–	–	–	–	Tde
